14 compounds from article PMC6800648 (Cell chemical biology, 2019) can be followed below.

The target of series [1] is T1, CBX7 (Mus musculus, UniProt Q8VDS3).
T1 sequence (Q8VDS3 2-69 limits assumed): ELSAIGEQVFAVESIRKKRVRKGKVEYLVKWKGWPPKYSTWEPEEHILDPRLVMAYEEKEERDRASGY
The series is described as follows: Polycomb in-vivo Assay. The series is classed as cell-based. The conditions noted are these: for activity in the Polycomb in-vivo Assay (reactivation of GFP expression): 48-hour treatment, flow cytometry.

The target of series [2] is T2, CBX7 chromodomain (Homo sapiens, UniProt O95931).
T2 sequence (O95931 1-62): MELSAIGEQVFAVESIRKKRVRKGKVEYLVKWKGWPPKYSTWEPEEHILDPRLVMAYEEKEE
Description: Fluorescence polarization. The series is classed as biochemical. The conditions noted are these: 30 μM CBX7 chromodomain, 100 nM FAM-ANRIL-RNA. An outline of the steps:
(§1)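 Buffer: 25 mM Tris-HCl pH 7.4, 100 mM NaCl, 0.05% Tween-20, 2 mM DTT; 100 nM FAM-dsDNA or FAM-ANRIL-RNA; 0.2% DMSO; 30 min at RT. Compound titration: eight-point three-fold series from 100 µM with 30 µM CBX7 chromodomain. Ratio mode: CBX7 and test compound co-diluted at fixed 3:1 from 300 µM/100 µM. Polarisation normalised to a no-protein control; α fitted by the Stockton-Ehlert allosteric model.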
(In general: Polarisation of emitted light reports the rotation of a fluorescent probe.)

Series [3] deals with T2, CBX7 chromodomain. Description: Fluorescence polarization. The series is classed as biochemical. The conditions noted are these: 30 μM CBX7 chromodomain, 100 nM FAM-dsDNA. The gist of the method:
as §1

Series [4] addresses T2, CBX7 chromodomain. Description: Electrophoretic mobility shift assay. It is filed as biochemical. The conditions noted are these: EMSA, 150 mM CBX7 and 100 nM FAM-dsDNA probe, 1:3 ratio of compound to CBX7. The gist of the method:
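Buffer: 25 mM Tris-HCl pH 7.4, 100 mM NaCl, 0.05% Tween-20, 2 mM DTT. Compound runs used 150 µM CBX7 with 100 nM FAM-DNA probe and 50 µM test compound (0.3% DMSO); protein-only runs used a three-fold CBX7 series. Binding 20 min on ice. Native 10% Tris-glycine gel at 100 V, 4°C, 90 min in the dark. FAM fluorescence imaged, then Coomassie-stained.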
Background: Mobility shift assays separate free from complexed probe on a gel.

The target in series [5] is T3, CBX7 (Mus musculus, UniProt Q8VDS3).
T3 sequence (Q8VDS3 1-158): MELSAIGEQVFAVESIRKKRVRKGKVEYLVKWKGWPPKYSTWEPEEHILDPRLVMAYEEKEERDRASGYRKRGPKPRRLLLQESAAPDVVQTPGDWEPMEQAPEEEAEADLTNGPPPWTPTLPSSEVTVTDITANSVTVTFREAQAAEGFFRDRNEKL
It is filed as cell-based. The conditions noted are these: TetOFF reporter cell line; UNC4976 compared to UNC3866 treatment.

The subject of a further series is mESCs. The series is described as follows: CellTiter-Glo viability assay in mESCs. The series is classed as cell-based, mouse. To be noted: 48 hr. An outline of the steps: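 Mouse ES cells, 5,000 per well, exposed in technical triplicate for 48 hr at 37°C to a ten-point three-fold dilution series prepared from 50 mM DMSO stocks (0.2% DMSO final). Media-only wells served as negative controls. After equilibrating at room temperature, CellTiter-Glo was added, with 2 min shaking and 10 min settling, then luminescence read.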
On the technique in general: In ATP-based viability assays light output follows the ATP content of the culture.

The structures appear in SMILES notation. Numbered stars: 1 amine (or outer) side, 2 acyl side, 3 side chain; on linkers, the order of the positions; unused ones are H or OH. Square brackets hold non-standard residues; d marks the D form. Peptide text beside a SMILES is read from it. * marks the point of attachment. X2 = COc1ccc(CN(C)CCCC[C@H](N[*:1])C(=O)[*:2])cc1; X5 = CN(CCCC[C@H](N[*:1])C(=O)[*:2])Cc1ccc(F)cc1; X8 = O=C([C@H](CCCCN(C1CCC1)C1CCC1)N[*:1])[*:2]; X3 = CN(CCCC[C@H](N[*:1])C(=O)[*:2])Cc1ccccc1; X7 = CN(CCCC[C@H](N[*:1])C(=O)[*:2])C1CCCCC1; X1 = CCCN(CCCC[C@H](N[*:1])C(=O)[*:2])C(C)C; X6 = CN(CCCC[C@H](N[*:1])C(=O)[*:2])C1CCCC1; Lys(Et,iPr) = CCN(CCCC[C@H](N)C(=O)O)C(C)C; X4 = COC(C)N(C)CCCC[C@H](N[*:1])C(=O)[*:2]; Benzoyl(4-tBu) = CC(C)(C)c1ccc(C(=O)*)cc1; X9 = O=C([C@H](CCCCN1CCCCC1)N[*:1])[*:2]; Lys(Et2) = CCN(CC)CCCC[C@H](N)C(=O)O; Lys(Me2) = CN(C)CCCC[C@H](N)C(=O)O; NMeA = CN[C@@H](C)C(=O)O

Turning to `COC(=O)[C@H](CO)NC(=O)[C@H](CCCCN(C)C)NC(=O)[C@H](CC(C)C)NC(=O)[C@H](C)NC(=O)[C@H](Cc1ccccc1)NC(=O)c1ccc(C(C)(C)C)cc1` [UNC5352, methyl N^2-(4-(tert-butyl)benzoyl)-L-phenylalanyl-L-alanyl-L-leucyl-N^6,N^6-dimethyl-L-lysyl-L-serinate] ({Benzoyl(4-tBu)}-FAL[Lys(Me2)]S-OMe), a half-maximal effect on CBX7 [1] (EC50) was put at 105 ± 11.3 µM. Still for that read-out and setting: the result for `COC(=O)[C@H](CO)NC(=O)[C@H](CCCCN(C)Cc1ccccc1)NC(=O)[C@H](CC(C)C)NC(=O)[C@H](C)NC(=O)[C@H](Cc1ccccc1)NC(=O)c1ccc(C(C)(C)C)cc1` [UNC6375, methyl N^6-benzyl-N^2-(4-(tert-butyl)benzoyl)-L-phenylalanyl-L-alanyl-L-leucyl-N^6-methyl-L-lysyl-L-serinate] ({Benzoyl(4-tBu)}-FAL[X3]S-OMe) reads 2.36 ± 0.115 µM; that for `COC(=O)[C@H](CO)NC(=O)[C@H](CCCCN(C)C1CCCCC1)NC(=O)[C@H](CC(C)C)NC(=O)[C@H](C)NC(=O)[C@H](Cc1ccccc1)NC(=O)c1ccc(C(C)(C)C)cc1` [UNC6372, methyl N^2-(4-(tert-butyl)benzoyl)-L-phenylalanyl-L-alanyl-L-leucyl-N^6-cyclohexyl-N^6-methyl-L-lysyl-L-serinate] ({Benzoyl(4-tBu)}-FAL[X7]S-OMe), 4.59 ± 0.292 µM. The compound `COC(=O)[C@H](CO)NC(=O)[C@H](CCCCN(C)Cc1ccc(F)cc1)NC(=O)[C@H](CC(C)C)NC(=O)[C@H](C)NC(=O)[C@H](Cc1ccccc1)NC(=O)c1ccc(C(C)(C)C)cc1` [UNC6376, methyl N^2-(4-(tert-butyl)benzoyl)-L-phenylalanyl-L-alanyl-L-leucyl-N^6-(4-fluorobenzyl)-N^6-methyl-L-lysyl-L-serinate] ({Benzoyl(4-tBu)}-FAL[X5]S-OMe) registered a 50% effective concentration (EC50) at CBX7 [1] of 2.22 ± 0.194 µM. In turn, `COC(=O)[C@H](CO)NC(=O)[C@H](CCCCN1CCCCC1)NC(=O)[C@H](CC(C)C)NC(=O)[C@H](C)NC(=O)[C@H](Cc1ccccc1)NC(=O)c1ccc(C(C)(C)C)cc1` [UNC6374, methyl ((S)-2-((S)-2-((S)-2-((S)-2-(4-(tert-butyl)benzamido)-3-phenylpropanamido)propanamido)-4-methylpentanamido)-6-(piperidin-1-yl)hexanoyl)-L-serinate] ({Benzoyl(4-tBu)}-FAL[X9]S-OMe) displayed a half-maximal effective concentration (EC50) on CBX7 [1] of 33.1 ± 1.9 µM.

Consider `COC(=O)[C@H](CO)NC(=O)[C@H](CCCCN(C)Cc1ccc(OC)cc1)NC(=O)[C@H](CC(C)C)NC(=O)[C@H](C)NC(=O)[C@H](Cc1ccccc1)NC(=O)c1ccc(C(C)(C)C)cc1` [UNC6483, methyl N^2-(4-(tert-butyl)benzoyl)-L-phenylalanyl-L-alanyl-L-leucyl-N^6-(4-methoxybenzyl)-N^6-methyl-L-lysyl-L-serinate] ({Benzoyl(4-tBu)}-FAL[X2]S-OMe), for which the EC50 at CBX7 [1] amounted to 2.06 ± 0.135 µM.

Turning to `Cc1ccccc1Cn1c(=N)n(CC(O)c2ccc(Cl)c(Cl)c2)c2ccccc21.Cl` (centres unmarked) [MS351, reference compound], the “change of fluorescence polarization on compound titration” value on CBX7 chromodomain [2] and at CBX7 chromodomain [3] was “did not observe increased fluorescence polarization” in each case. Moreover, the “activity in the Polycomb in-vivo Assay (reactivation of GFP expression)” value (from here on “activity in the Polycomb in-vivo Assay”) at CBX7 [1] is “inactive”. Also, on CBX7 chromodomain [4], the “effect on FAM-dsDNA binding to CBX7” value is recorded as “did not observe enhancement”.

Consider `CCN(CC)CCCC[C@H](NC(=O)[C@H](CC(C)C)NC(=O)[C@H](C)N(C)C(=O)[C@H](Cc1ccccc1)NC(=O)c1ccc(C(C)(C)C)cc1)C(=O)N[C@@H](CO)C(=O)OC` [UNC4219, methyl N^2-N-((4-(tert-butyl)benzoyl)-L-phenylalanyl)-N-methyl-L-alanyl-L-leucyl-N^6,N^6-diethyl-L-lysyl-L-serinate, reference compound] ({Benzoyl(4-tBu)}-F[NMeA]L[Lys(Et2)]S-OMe), for which the “derepression of the GFP reporter gene / maintenance of Polycomb silencing” value at CBX7 [5] is given as “unaffected”. Further, the “mESC viability upon compound treatment” value in the series on mESCs is reported as “non-toxic”. Besides, the “activity in the Polycomb in-vivo Assay” value at CBX7 [1] is “inactive”. For the same compound, at CBX7 chromodomain [4], the “effect on FAM-dsDNA binding to CBX7” value is given as “no effect”.

In the case of `CCCN(CCCC[C@H](NC(=O)[C@H](CC(C)C)NC(=O)[C@H](C)NC(=O)[C@H](Cc1ccccc1)NC(=O)c1ccc(C(C)(C)C)cc1)C(=O)N[C@@H](CO)C(=O)OC)C(C)C` [UNC4971, methyl N^2-(4-(tert-butyl)benzoyl)-L-phenylalanyl-L-alanyl-L-leucyl-N^6-isopropyl-N^6-propyl-L-lysyl-L-serinate] ({Benzoyl(4-tBu)}-FAL[X1]S-OMe), on CBX7 [1], the concentration for a half-maximal effect (EC50) amounted to 26.5 ± 3.24 µM.

`COC(=O)[C@H](CO)NC(=O)[C@H](CCCCN(C1CCC1)C1CCC1)NC(=O)[C@H](CC(C)C)NC(=O)[C@H](C)NC(=O)[C@H](Cc1ccccc1)NC(=O)c1ccc(C(C)(C)C)cc1` [UNC6370, methyl N^2-(4-(tert-butyl)benzoyl)-L-phenylalanyl-L-alanyl-L-leucyl-N^6,N^6-dicyclobutyl-L-lysyl-L-serinate] ({Benzoyl(4-tBu)}-FAL[X8]S-OMe) returned an EC50 at CBX7 [1] of 13.7 ± 0.535 µM. Still for that read-out and setting: the result for `COC(=O)[C@H](CO)NC(=O)[C@H](CCCCN(C)C(C)OC)NC(=O)[C@H](CC(C)C)NC(=O)[C@H](C)NC(=O)[C@H](Cc1ccccc1)NC(=O)c1ccc(C(C)(C)C)cc1` (stereo partly drawn) [UNC6481, methyl N^2-(4-(tert-butyl)benzoyl)-L-phenylalanyl-L-alanyl-L-leucyl-N^6-(1-methoxyethyl)-N^6-methyl-L-lysyl-L-serinate] ({Benzoyl(4-tBu)}-FAL[X4]S-OMe) reads 23.7 ± 1.74 µM; that for `COC(=O)[C@H](CO)NC(=O)[C@H](CCCCN(C)C1CCCC1)NC(=O)[C@H](CC(C)C)NC(=O)[C@H](C)NC(=O)[C@H](Cc1ccccc1)NC(=O)c1ccc(C(C)(C)C)cc1` [UNC6371, methyl N^2-(4-(tert-butyl)benzoyl)-L-phenylalanyl-L-alanyl-L-leucyl-N^6-cyclopentyl-N^6-methyl-L-lysyl-L-serinate] ({Benzoyl(4-tBu)}-FAL[X6]S-OMe), ~20 µM.

Turning to `COc1cccc(C(=O)N2CCN(C(=O)COc3cccc(C)c3)CC2)c1OC` [MS452, reference compound], the “change of fluorescence polarization on compound titration” value on CBX7 chromodomain [2] and at CBX7 chromodomain [3] was “slight destabilizing effect” throughout. The “activity in the Polycomb in-vivo Assay” value at CBX7 [1] was “inactive”. Also, the “effect on FAM-dsDNA binding to CBX7” value at CBX7 chromodomain [4] was “no effect”. `CCN(CCCC[C@H](NC(=O)[C@H](CC(C)C)NC(=O)[C@H](C)NC(=O)[C@H](Cc1ccccc1)NC(=O)c1ccc(C(C)(C)C)cc1)C(=O)N[C@@H](CO)C(=O)OC)C(C)C` [UNC4941, methyl N^2-(4-(tert-butyl)benzoyl)-L-phenylalanyl-L-alanyl-L-leucyl-N^6-ethyl-N^6-isopropyl-L-lysyl-L-serinate] ({Benzoyl(4-tBu)}-FAL[Lys(Et,iPr)]S-OMe) had an EC50 on CBX7 [1] of 36.6 ± 1.14 µM.

Broadly, the EC50 is the concentration that produces a half-maximal response.
